Results published in ChEMBL document CHEMBL4138242, “Synthesis and antibacterial evaluation of novel cationic chalcone derivatives possessing broad spectrum antibacterial activity” (Eur J Med Chem, 2018).

Tested on: Staphylococcus aureus
Experiment: Antibacterial activity against Staphylococcus aureus ATCC 29213 after 16 to 20 hrs by broth microdilution method
Format: functional
Details: not given
Outline: (§1)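 Broth microdilution per CLSI. Bacteria grown 4-6 h (about 10⁸ CFU/mL), then diluted to about 10⁶ CFU/mL. Medium: Mueller-Hinton broth, except Luria-Bertani broth for E. coli. Compounds in sterile water, twofold series 256-0.5 µg/mL, mixed 1:1 with inoculum, 37 °C for 16-20 h. MIC is the lowest concentration without visible growth. Duplicate wells; experiment repeated at least twice.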

| SMILES | MIC |
| --- | --- |
| CCCCCCCC[N+](C)(C)CC(=O)Nc1ccc(C(=O)/C=C/c2cccs2)cc1.[Cl-] | 0.5 µg/mL |

Tested on: Enterococcus faecalis
Experiment: Antibacterial activity against Enterococcus faecalis ATCC 29212 after 16 to 20 hrs by broth microdilution method
Format: functional
Details: not given
Outline: as §1

| SMILES | MIC |
| --- | --- |
| CCCCCCCC[N+](C)(C)CC(=O)Nc1ccc(C(=O)/C=C/c2cccs2)cc1.[Cl-] | 1 µg/mL |

Tested on: Escherichia coli
Experiment: Antibacterial activity against Escherichia coli ATCC 25922 after 16 to 20 hrs by broth microdilution method
Format: functional
Details: not given
Outline: as §1

| SMILES | MIC |
| --- | --- |
| CCCCCCCC[N+](C)(C)CC(=O)Nc1ccc(C(=O)/C=C/c2cccs2)cc1.[Cl-] | 4 µg/mL |

Tested on: Salmonella enterica
Experiment: Antibacterial activity against Salmonella enterica ATCC 13076 after 16 to 20 hrs by broth microdilution method
Format: functional
Details: not given
Outline: as §1

| SMILES | MIC |
| --- | --- |
| CCCCCCCC[N+](C)(C)CC(=O)Nc1ccc(C(=O)/C=C/c2cccs2)cc1.[Cl-] | 8 µg/mL |

Tested on: not listed separately
Experiment: Hemolytic activity in sheep RBC after 1 hr
Format: ADME, cell-based, Ovis aries, Erythrocyte
Details: sheep red blood cells (erythrocytes)
Outline: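 Sheep red blood cells (150 µL suspension) mixed with 50 µL of compound dilutions (5120-10 µg/mL), 1 h at 37 °C, then centrifuged. Supernatant read at 540 nm. Percent hemolysis calculated relative to RBC-only control (0%) and 0.1% Triton X-100 (100%).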

| SMILES | HC50 at 1 h |
| --- | --- |
| CCCCCCCC[N+](C)(C)CC(=O)Nc1ccc(C(=O)/C=C/c2cccs2)cc1.[Cl-] | 133 µg/mL |

Tested on: Staphylococcus aureus
Experiment: Antibacterial activity against methicillin-resistant Staphylococcus aureus clinical isolate 1105183 cono7 after 16 to 20 hrs by broth microdilution method
Format: functional
Details: not given
Outline: (§2)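 CLSI broth microdilution in Mueller-Hinton broth. A 4-6 h culture was diluted to about 10⁶ CFU/mL and mixed 1:1 with compound dilutions prepared at 256 to 0.5 µg/mL from aqueous stocks. Plates were incubated at 37 °C for 16-20 h and read visually for MIC. Each concentration was run in duplicate, and the experiment was repeated at least twice. Vancomycin and meropenem were comparators.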

| SMILES | MIC |
| --- | --- |
| CCCCCCCC[N+](C)(C)CC(=O)Nc1ccc(C(=O)/C=C/c2cccs2)cc1.[Cl-] | 1 µg/mL |

Tested on: Staphylococcus aureus
Experiment: Antibacterial activity against methicillin-resistant Staphylococcus aureus clinical isolate 20130911034sau after 16 to 20 hrs by broth microdilution method
Format: functional
Details: not given
Outline: as §2

| SMILES | MIC |
| --- | --- |
| CCCCCCCC[N+](C)(C)CC(=O)Nc1ccc(C(=O)/C=C/c2cccs2)cc1.[Cl-] | 1 µg/mL |

Tested on: Staphylococcus aureus
Experiment: Antibacterial activity against methicillin-resistant Staphylococcus aureus clinical isolate 0831010 after 16 to 20 hrs by broth microdilution method
Format: functional
Details: not given
Outline: as §2

| SMILES | MIC |
| --- | --- |
| CCCCCCCC[N+](C)(C)CC(=O)Nc1ccc(C(=O)/C=C/c2cccs2)cc1.[Cl-] | 0.5 µg/mL |

Tested on: Staphylococcus aureus
Experiment: Antibacterial activity against methicillin-resistant Staphylococcus aureus clinical isolate 1104060 after 16 to 20 hrs by broth microdilution method
Format: functional
Details: not given
Outline: as §2

| SMILES | MIC |
| --- | --- |
| CCCCCCCC[N+](C)(C)CC(=O)Nc1ccc(C(=O)/C=C/c2cccs2)cc1.[Cl-] | 16 µg/mL |

Tested on: Staphylococcus aureus
Experiment: Antibacterial activity against methicillin-resistant Staphylococcus aureus clinical isolate 20131012632sau after 16 to 20 hrs by broth microdilution method
Format: functional
Details: not given
Outline: as §2

| SMILES | MIC |
| --- | --- |
| CCCCCCCC[N+](C)(C)CC(=O)Nc1ccc(C(=O)/C=C/c2cccs2)cc1.[Cl-] | 4 µg/mL |

Tested on: Staphylococcus aureus
Experiment: Antibacterial activity against methicillin-resistant Staphylococcus aureus clinical isolate 1207007 after 16 to 20 hrs by broth microdilution method
Format: functional
Details: not given
Outline: as §2

| SMILES | MIC |
| --- | --- |
| CCCCCCCC[N+](C)(C)CC(=O)Nc1ccc(C(=O)/C=C/c2cccs2)cc1.[Cl-] | 1 µg/mL |

Tested on: Staphylococcus aureus
Experiment: Antibacterial activity against methicillin-resistant Staphylococcus aureus clinical isolate 1-may after 16 to 20 hrs by broth microdilution method
Format: functional
Details: not given
Outline: as §2

| SMILES | MIC |
| --- | --- |
| CCCCCCCC[N+](C)(C)CC(=O)Nc1ccc(C(=O)/C=C/c2cccs2)cc1.[Cl-] | 2 µg/mL |

Tested on: Staphylococcus aureus
Experiment: Antibacterial activity against methicillin-resistant Staphylococcus aureus clinical isolate 0906202 after 16 to 20 hrs by broth microdilution method
Format: functional
Details: not given
Outline: as §2

| SMILES | MIC |
| --- | --- |
| CCCCCCCC[N+](C)(C)CC(=O)Nc1ccc(C(=O)/C=C/c2cccs2)cc1.[Cl-] | 1 µg/mL |

Tested on: Staphylococcus aureus
Experiment: Antibacterial activity against methicillin-resistant Staphylococcus aureus clinical isolate 1208143 after 16 to 20 hrs by broth microdilution method
Format: functional
Details: not given
Outline: as §2

| SMILES | MIC |
| --- | --- |
| CCCCCCCC[N+](C)(C)CC(=O)Nc1ccc(C(=O)/C=C/c2cccs2)cc1.[Cl-] | 2 µg/mL |

Tested on: Klebsiella pneumoniae
Experiment: Antibacterial activity against drug-resistant carbapenemase producing Klebsiella pneumoniae clinical isolate KP-14-8 after 16 to 20 hrs by broth microdilution method
Format: functional
Details: not given
Outline: as §2

| SMILES | MIC |
| --- | --- |
| CCCCCCCC[N+](C)(C)CC(=O)Nc1ccc(C(=O)/C=C/c2cccs2)cc1.[Cl-] | 8 µg/mL |

Tested on: Klebsiella pneumoniae
Experiment: Antibacterial activity against drug-resistant carbapenemase producing Klebsiella pneumoniae clinical isolate KP-13-45 after 16 to 20 hrs by broth microdilution method
Format: functional
Details: not given
Outline: as §2

| SMILES | MIC |
| --- | --- |
| CCCCCCCC[N+](C)(C)CC(=O)Nc1ccc(C(=O)/C=C/c2cccs2)cc1.[Cl-] | 8 µg/mL |

Tested on: Klebsiella pneumoniae
Experiment: Antibacterial activity against drug-resistant carbapenemase producing Klebsiella pneumoniae clinical isolate KP-14-3 after 16 to 20 hrs by broth microdilution method
Format: functional
Details: not given
Outline: as §2

| SMILES | MIC |
| --- | --- |
| CCCCCCCC[N+](C)(C)CC(=O)Nc1ccc(C(=O)/C=C/c2cccs2)cc1.[Cl-] | 8 µg/mL |

Tested on: Klebsiella pneumoniae
Experiment: Antibacterial activity against drug-resistant carbapenemase producing Klebsiella pneumoniae clinical isolate KP-14-1 after 16 to 20 hrs by broth microdilution method
Format: functional
Details: not given
Outline: as §2

| SMILES | MIC |
| --- | --- |
| CCCCCCCC[N+](C)(C)CC(=O)Nc1ccc(C(=O)/C=C/c2cccs2)cc1.[Cl-] | 8 µg/mL |

Tested on: Klebsiella pneumoniae
Experiment: Antibacterial activity against drug-resistant carbapenemase producing Klebsiella pneumoniae clinical isolate KP-14-4 after 16 to 20 hrs by broth microdilution method
Format: functional
Details: not given
Outline: as §2

| SMILES | MIC |
| --- | --- |
| CCCCCCCC[N+](C)(C)CC(=O)Nc1ccc(C(=O)/C=C/c2cccs2)cc1.[Cl-] | 8 µg/mL |
